Measurements taken from ChEMBL document CHEMBL1135976, “Antimalarial activity of yingzhaosu A analogues” (J Med Chem, 2002).

What was measured:
FM3A [1] = assay: Percent inhibition of growth against mouse mammary FM3A cells; type: cell-based; design: concentration or dose not given beside the values
Procedure, shortened: (§1)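 Mouse mammary tumor FM3A cells in culture served as the mammalian cytotoxicity counterscreen. EC50 was determined; where no activity was found at 10 μM, percent growth inhibition at that concentration was given.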

FM3A [2] = assay: Effective concentration against mouse mammary FM3A cells; type: ADME, cell-based; procedure, shortened: as §1
[3] = Selectivity as the ratio of EC50 value for FM3A cells to that of Plasmodium falciparum.; type: functional
Procedure, shortened: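 Selectivity was taken as the mean EC50 in FM3A cells divided by the mean EC50 against P. falciparum FCR-3.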

Plasmodium falciparum = assay: In vitro antimalarial activity against Plasmodium falciparum; type: functional, organism-based
Procedure, shortened: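 Chloroquine-sensitive P. falciparum FCR-3 strain cultured in vitro. EC50 was determined.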

Mus musculus [4] = assay: Mice survival days reported after intramuscular administration; type: ADME, organism-based; conditions: in vivo, im
Procedure, shortened: (§2)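 P. berghei NK 65 strain in mice, five per group. Compounds in olive oil were given ip or im once daily on days 0–3, starting on the day of infection. Parasitemia was read on day 4 from Giemsa-stained tail blood smears, counting 1×10^4 erythrocytes per film, and suppression calculated against DMSO sham-treated infected controls. Survival was recorded in days. Values are means of five mice, one test.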

Mus musculus [5] = assay: Mice survival days reported after intraperitoneal administration; type: ADME, organism-based; conditions: in vivo, ip; procedure, shortened: as §2
Plasmodium berghei = assay: Antimalarial activity against Plasmodium berghei infected mice (Mus musculus) after intramuscular administration at a dose 100 mg/kg/day; type: ADME, organism-based; design: route intramuscular; conditions: im; procedure, shortened: as §2

SMILES	Inhibition (FM3A [1]) [%]	EC50 (FM3A [2]) [µM]	Selectivity [3]	EC50 (Plasmodium falciparum) [µM]	Survival (Mus musculus [4]) [days]	Survival (Mus musculus [5]) [days]	inhibition at 100 mg/kg (Plasmodium berghei) [%]
CC12CCC[C@H](C1)C(C)(CI)O2 (some centres not stated)	0	> 48	>48	1			
COC12CCC[C@@H](C1)C(I)C(C)(C)OO2 (some centres not stated)	10	> 64	>4	15			
CCOC(=O)C(I)C12CCCC(C1)C(C)(C)OO2 (configuration not stated)		3.1	282	0.011	9.8	6.5	80
CC1(C)OOC2(CI)CCCC1C2 (configuration not stated)		68	1700	0.04	9.6	7	99
COC12C[C@H](CC[C@@H]1C)C(C)(CI)OO2 (some centres not stated)	8	> 54	>27	2			
COC12CCC[C@H](CC(C)(CI)OO1)C2 (some centres not stated)	6	> 80	>32	2.5			
CC12CCC[C@@H](C1)C(C)(CI)OO2 (some centres not stated)	10	> 84	>6462	0.013			
CC1(CI)C[C@H]2CCCCC2O1 (some centres not stated)	34	> 210	>2	120			
COC12CCC[C@@H](C1)C(C)(CI)OO2 (some centres not stated)	19	> 70	>41	1.7			
CC1(C)OC2(CI)CCCC1C2 (configuration not stated)	10	> 84	>14	5.8			
CC1(CI)C[C@H]2CCCC(C2)OO1 (some centres not stated)	47	> 96	>32	3			
CC1(CI)C[C@H]2CCCC[C@@H]2OO1 (relative stereo)		66	44	1.5			
C[C@@H]1CC[C@H]2[C@@H](C)C(=O)O[C@@H]3O[C@@]4(C)CC[C@@H]1[C@]32OO4 [ARTEMISININ]			1000				
